From the RNAGym collection of RNA variant scans (doi:10.1126/science.aae0568)
Variants at the floor of the assay were thinned out.

B1: tRNA (parent)
chain: GUUCCGUUGGCGUAAUGGUAACGCGUCUCCCUCCUAAGGAGAAGACUGCGGGUUCGAGUCCCGUACGGAACG

Variants of: B1
Assay: yeast fitness relative to wild type (ratio to wild type); higher = fitter; tRNA-Arg(CCU), competitive growth, 37 C, YPD
How it was run: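 Variants of the tRNA-Arg(CCU) gene were chemically synthesised with a 3% per-site mutation rate across 69 sites and placed at the native genomic locus in Saccharomyces cerevisiae. Six parallel replicates of the pooled strains were competed in YPD at 37°C for 24 hours, and gene amplicons from the start and end populations were read by 100-nucleotide paired-end sequencing. Darwinian fitness relative to wild type was derived from changes in genotype frequencies. Genotypes required ≥ 100 starting reads, and estimates < 0.5 were set to 0.5.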

Variant	yeast fitness
GUUCCGUUGGCGUAAUAGUAACGGGUGUCCCUCCUAAGGAGAAGACUGCGGGUUCGAGCCCCGUACGGUACG [G17A C24G C27G U59C A69U]	≤ 0.5
GUUCCGUUGGCGUAAUAGUAACGGGUGUCCCUCCUAAGGAGAAGACUGCGGGUUCGAGUCCCGUACAGAACG [G17A C24G C27G G67A]	0.583
GUUCCGUUGGCGUAAUAGUAAUGCGUCUACCUCCUGAGGAGAAGUCUGCGGGUUCGAGUCCCGUACGGAACG [G17A C22U C29A A36G A45U]	≤ 0.5
GUUCCGUUGGCGUAAUAGUAACGCGUCUCACUCCUCAGGAGAAGACUGCGGGUUCGAGUCCCGUACGGAACG [G17A C30A A36C]	≤ 0.5
GUUCCGUUGGCGUAAUAGUAACGCGUCUCCCUCCUAAGGAGAAGACUGCGGGUUCGCGUCCCAUACAGAACG [G17A A57C G63A G67A]	≤ 0.5
GUUCCGUUGGCGUAAUAGUAAUGCGUCCCCCUCCUAAGGAGAAGACUGCGGGUUCGGGUCUCGUACGGUACG [G17A C22U U28C A57G C61U A69U]	≤ 0.5
GUUCCGUUGGCGUAAUAGUAACGCGUCUCUCUCCUAAGGAGAAGACUGCGGGUUCGAGUCCCCUCCGGAACG [G17A C30U G63C A65C]	0.529
GUUCCGUUGGCGUAAUAGUAACGCGUCUUCCUUCUAAGGAGAAGACUGCGGGUUCGAGUGCCGUACGGAACG [G17A C29U C33U C60G]	0.594
GUUCCGUUGGCGUAAUAGUAACGCGUCUCCCUCCUAAGGAGAAGACUGCGGGUUCGAGUCCCGUACGGUACG [G17A A69U]	0.809
GUUCCGUUGGCGUAAUAGUAAGGCGUAUCCCUCCUAAGGAGAAGACUGCGGGUUCGAGUCCGGUACGGAACG [G17A C22G C27A C62G]	≤ 0.5
GUUCCGUUGGCGUAAUAGUAACGCGUCUCGCUCCUAAGGAGAAGGCUGCGGGUUCGAGUCCCGUACGGAACG [G17A C30G A45G]	0.584
GUUCCGUUGGCGUAAUAGUAACGCGUCUCGCUCCUAAGGAGAAGACUACGGGCUCGAGUCCCGUACGGAACG [G17A C30G G48A U53C]	≤ 0.5
GUUCCGUUGGCGUAAUAGUAAAGCGUCUCCCUCCUAAGGAGAAGCUUGCGGGUUCGAGUCACGUACGGAACG [G17A C22A A45C C46U C61A]	≤ 0.5
GUUCCGUUGGCGUAAUAGUAAGGCGUCUCCGUGCUAAGGAGAAGACUGCGGGUUCGAGUCCCGUACGGAACG [G17A C22G C31G C33G]	≤ 0.5
GUUCCGUUGGCGUAAUAGUAACGCGUCUUCCUCCUAAGGAGAAGACUGCGGGUUCGGGCCCCGUACGGAACG [G17A C29U A57G U59C]	≤ 0.5
GUUCCGUUGGCGUAAUAGUAACGCGUGUCCCUCCUCAGGAGAAGACUGCGGGUACGAGUCCCGUACGGAACG [G17A C27G A36C U54A]	0.555
GUUCCGUUGGCGUAAUAGUAACGCGUCUACCUCCUAAGGAGAAGACUGCGGGUUCGAGUCCCGUACCGUACG [G17A C29A G67C A69U]	≤ 0.5
GUUCCGUUGGCGUAAUAGUAACGCGUCUUCCUCCGACCGAGAAGACUGGGGGUUCGAGUCCCGUACGGAACG [G17A C29U U35G A37C G38C C49G]	0.545
GUUCCGUUGGCGUAAUAGUAACGAGUCUCCCUCCUAAGGAGAAGAAUGCGGGUUCGAGUCCCGUACGGAACG [G17A C24A C46A]	0.727

Variant	yeast fitness
GUUCCGUUGGCGUAAUAGUAAGGCGUCUUCCUCCUAAGGAGAAGACUGCGGGUUCGAGUCCCGUACGGAACG [G17A C22G C29U]	≤ 0.5
GUUCCGUUGGCGUAAUAGUAAAGCGUCUCCCUCCUAAGGAGAAGUCUGCGGGUUCGAGUCCCGUACGGAUCG [G17A C22A A45U A70U]	≤ 0.5
GUUCCGUUGGCGUAAUAGUAACGCGUCUCUCUCCUCAGGAGACGACUGCGGGUUCGAGUCCCGUACGGAACG [G17A C30U A36C A43C]	≤ 0.5
GUUCCGUUGGCGUAAUAGUAAAGCGUCUCCCUCCUAAGGAGAAGACUGCGGGUUCGAGUCCCAUACGGAACG [G17A C22A G63A]	≤ 0.5
GUUCCGUUGGCGUAAUAGUAAAGCGUCUCCCUCCUAAGGAGAAGUCUGCGGGUUCGAGUCCCGUAUGGAACG [G17A C22A A45U C66U]	≤ 0.5
GUUCCGUUGGCGUAAUAGUAACGCGUCUCCCUCCUAAGGAGAUGACUGCGGGUUCGAGUCCCGUACGGAACG [G17A A43U]	0.81
GUUCCGUUGGCGUAAUAGUAACGCGUCUCCUUCCUAAGGAGAAGACUGCGGGUUCGAGUCCCGUAAGGAACG [G17A C31U C66A]	≤ 0.5
GUUCCGUUGGCGUAAUAGUAACGCGUGUCCAUCCUAAGGAGAAGACUGCGGGUUCGAGUCCCGUACGGAACG [G17A C27G C31A]	≤ 0.5
GUUCCGUUGGCGUAAUAGUAACGCGUCUCCCUCCUAAGGAGAAGACUGCGGGUUCGAGUCCCGUCCGGAACG [G17A A65C]	0.733
GUUCCGUUGGCGUAAUAGUAACGCGUCUCCCUCCUAAGGAGAAGACUGCGGGUUCGAGUCCCGUGCGGAACG [G17A A65G]	0.884
GUUCCGUUGGCGUAAUAGUAAAGCGUCUCCCUCCUAAGGAGAAGACUGCGGGUUCGAGUUUCGUACGGAACG [G17A C22A C60U C61U]	≤ 0.5
GUUCCGUUGGCGUAAUAGUAACGCGUCUCCCUCCUAAGGAGAAGCCUGCGGGUUCGAGUCCCCUAUGGAACG [G17A A45C G63C C66U]	≤ 0.5
GUUCCGUUGGCGUAAUAGUAACGGGUCUGCCUCCUAUGGAGAAGACUGCGGGUUCGAGUCCCGUACGGAACG [G17A C24G C29G A37U]	≤ 0.5
GUUCCGUUGGCGUAAUAGUAAUGCGUCUCCCUCCUAAGGAGAAGGCUGCGGGUUCGAGUCCCGUACGGAACG [G17A C22U A45G]	≤ 0.5
GUUCCGUUGGCGUAAUAGUAACGCGUCUCCGUCCUAACGAGAAGACUGCGGGUUCGAGUCCCCUACGGAACG [G17A C31G G38C G63C]	≤ 0.5
GUUCCGUUGGCGUAAUAGUAACGUGUCUCUCUCCUAAGGAGAAGAAUGCGGGUUCGAGUCCCGUACGGAACG [G17A C24U C30U C46A]	≤ 0.5
GUUCCGUUGGCGUAAUAGUAACGCGUCUCGCUCCUAAGGCGGAGACUGCGGGUUCGAGUCCCGUACGGAACG [G17A C30G A40C A42G]	≤ 0.5
GUUCCGUUGGCGUAAUAGUAAAGCGUCUCCCUCCUAAGGAGAAGCCUGCGGGUUCGAGUCCCCUAUGGAACG [G17A C22A A45C G63C C66U]	≤ 0.5
GUUCCGUUGGCGUAAUAGUAACGCGUCUUCCUUCUAAGGAGAAGACUGCGGGUUCGAGUGCCGUGCGGAACG [G17A C29U C33U C60G A65G]	≤ 0.5
